Columns and labels:
HepG2 = assay: Cytotoxicity against human HepG2 after 72 hrs by MTT assay; type: functional, cell-based; settings: HepG2, 72 h
How it was run: (§1)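 Cells seeded at 3.5 × 10⁴ cells/mL and pre-incubated 24 h at 37 °C, 5% CO₂; compounds diluted in DMSO and added for a further 72 h, with DMSO (final 0.5%) as control. Surviving cells measured by MTT, OD read at 492/620 nm; IC50 as mean of triplicate experiments.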

HCT-116 = assay: Cytotoxicity against human HCT116 cells after 72 hrs by MTT assay; type: functional, cell-based; settings: HCT-116, 72 h; how it was run: as §1
PC-3 = assay: Cytotoxicity against human PC3 cells after 72 hrs by MTT assay; type: functional, cell-based; settings: PC-3, 72 h; how it was run: as §1
[1] = Cytotoxicity against human U87MG cells after 72 hrs by MTT assay; type: functional, cell-based, U-87MG ATCC; settings: U-87 MG; how it was run: as §1
SK-OV-3 = assay: Cytotoxicity against human SKOV3 cells after 72 hrs by MTT assay; type: functional, cell-based; settings: SK-OV-3, 72 h; how it was run: as §1
[2] = Cytotoxicity against human L02 cells after 72 hrs by MTT assay; type: cell-based; settings: L02, 72 h; how it was run: as §1
Mus musculus = assay: Toxicity in mouse S180 cells xenografted ICR mouse assessed as mortality at 15 to 30 mg/kg, ip qd for 7 days; type: organism-based, CCRF S-180; parameters: dose 15-30 mg/kg, route intraperitoneal; settings: in vivo, 168 h
How it was run: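 S-180 sarcoma cells implanted into ICR mice (3 × 10⁶ cells/animal for this batch), ten animals per group allocated by weight. Drug dissolved in 0.9% saline (stock 0.75–3 mg/mL) and given intraperitoneally once daily for seven consecutive days at 7.5, 15 or 30 mg/kg; saline-only model group. Body weight recorded every two days; tumors excised and weighed 24 h after last injection.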

[3] = Cytotoxicity against human HK2 cells after 72 hrs by MTT assay; type: cell-based; settings: HK-2, 72 h; how it was run: as §1
CCRF S-180 [4] = assay: Antitumor activity against mouse S180 cells xenografted in ICR mouse assessed as tumor growth suppression at 7.5 mg/kg, ip qd for 7 days measured on day 8; type: functional; settings: route intraperitoneal
How it was run: (§2)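 S-180 sarcoma cells implanted in ICR mice (2.5 × 10⁶ or 3 × 10⁶ cells/animal, depending on batch); ten animals per group, allocated by body weight. Dosed intraperitoneally once daily for seven consecutive days in 0.9% physiological saline; saline-only model group and amonafide 30 mg/kg positive control. Body weights recorded every two days; tumours excised and weighed 24 h after last injection; suppression relative to control group.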

CCRF S-180 [5] = assay: Antitumor activity against mouse S180 cells xenografted in ip dosed ICR mouse assessed as tumor growth suppression administered qd for 7 days measured on day 8; type: functional, organism-based; how it was run: as §2
CCRF S-180 [6] = assay: Antitumor activity against mouse S180 cells xenografted in ICR mouse assessed as tumor growth suppression at 30 mg/kg, ip qd for 7 days measured on day 8 relative to control; type: functional; settings: route intraperitoneal; how it was run: as §2
CCRF S-180 [7] = assay: Antitumor activity against mouse S180 cells xenografted in ICR mouse assessed as tumor growth suppression at 60 mg/kg, ip qd for 7 days measured on day 8 relative to control; type: functional; settings: route intraperitoneal; how it was run: as §2
CCRF S-180 [8] = assay: Antitumor activity against mouse S180 cells xenografted in ICR mouse assessed as tumor growth suppression at 45 mg/kg, ip qd for 7 days measured on day 8 relative to control; type: functional; settings: route intraperitoneal; how it was run: as §2

SMILES | IC50 (HepG2) | IC50 (HCT-116) | IC50 (PC-3) | IC50 [1] | IC50 (SK-OV-3) | IC50 [2] | Activity (Mus musculus) | IC50 [3] | Activity (CCRF S-180 [4]) | Activity (CCRF S-180 [5]) | Activity (CCRF S-180 [6]) | Activity (CCRF S-180 [7]) | Activity (CCRF S-180 [8])
CN(C)CCN1C(=O)c2cccc3cc(N)cc(c23)C1=O [AMONAFIDE] | 1410 nM | 4550 nM | 8.05 µM | 2800 nM | 8830 nM |  |  |  |  |  |  |  | 
CN(C)CCCN1C(=O)c2cccc3c2c(cc2nnn(CCO)c23)C1=O | 5210 nM | 7730 nM | 25 µM | 4310 nM | 9640 nM |  |  |  |  |  |  |  | 
CCCCn1nnc2cc3c4c(cccc4c21)C(=O)N(CCCN(C)C)C3=O | 5770 nM | 6340 nM | 15.5 µM | 6320 nM | 8930 nM |  |  |  |  |  |  |  | 
CN(C)CCN1C(=O)c2cccc3c2c(cc2nnn(C)c23)C1=O | 680 nM | 650 nM | 1.58 µM | 450 nM | 1170 nM | 1.77 µM | Toxic | 0.99 µM | 26.25% |  |  |  | 
CN(C)CCCN1C(=O)c2cccc3c2c(cc2nnn(C)c23)C1=O | 970 nM | 1350 nM | 3.21 µM | 1140 nM | 2000 nM |  |  |  |  |  |  |  | 
CN(C)CCCn1nnc2cc3c4c(cccc4c21)C(=O)N(CCN(C)C)C3=O | 180 nM | 150 nM | 0.71 µM | 140 nM | 400 nM |  |  |  |  |  |  |  | 
CN(C)CCN1C(=O)c2cccc3cc(Nc4ccc([N+](=O)[O-])cc4)cc(c23)C1=O | 410 nM | 620 nM | 0.41 µM | 620 nM | 1320 nM |  |  |  |  |  |  |  | 
CCCCn1nnc2cc3c4c(cccc4c21)C(=O)N(CCN(C)C)C3=O | 1010 nM | 1820 nM | 4.77 µM | 1460 nM | 2550 nM |  |  |  |  |  |  |  | 
CN(C)CCCN1C(=O)c2cccc3c2c(cc2nnn(CCCN(C)C)c23)C1=O | 290 nM | 350 nM | 1.2 µM | 300 nM | 460 nM |  |  |  |  |  |  |  | 
CN(C)CCN1C(=O)c2cccc3c2c(cc2nnn(CCN(C)C)c23)C1=O | 170 nM | 190 nM | 0.73 µM | 130 nM | 350 nM |  |  |  |  |  |  |  | 
COc1ccc(Nc2cc3c4c(cccc4c2)C(=O)N(CCN(C)C)C3=O)cc1 | 900 nM | 1240 nM | 1.62 µM | 2520 nM | 2340 nM |  |  |  |  |  |  |  | 
Cn1nnc2cc3c4c(cccc4c21)C(=O)N(CC[N+](C)(C)[O-])C3=O | > 10000 nM | > 10000 nM | > 10 µM | > 10000 nM | > 10000 nM | 142 µM |  | 108 µM |  | Dose-dependent effect | 4.83% | 62.74% | 46.18%
CN(C)CCN1C(=O)c2cccc3c2c(cc2nnn(CCO)c23)C1=O | 1070 nM | 1420 nM | 4.29 µM | 1220 nM | 2530 nM |  |  |  |  |  |  |  | 
CN(C)CCCN1C(=O)c2cccc3c2c(cc2nnn(CCN(C)C)c23)C1=O | 780 nM | 390 nM | 3.28 µM | 370 nM | 640 nM |  |  |  |  |  |  |  | 

From ChEMBL document CHEMBL1926543, “Unprecedented synthesis, in vitro and in vivo anti-cancer evaluation of novel triazolonaphthalimide derivatives” (Eur J Med Chem, 2012)
